# Experimental data reported in the RNAGym collection of RNA variant scans (doi:10.1038/s41586-018-0170-7).
# B1: tRNA (parent)
# chain: GUUCCGUUGGCGUAAUGGUAACGCGUCUCCCUCCUAAGGAGAAGACUGCGGGUUCGAGUCCCGUACGGAACG
# Variants of: B1
# Assay: yeast fitness, log relative to wild type (ln ratio); higher = fitter; tRNA-Arg(CCU), competitive growth, 37 C, 1 M NaCl
# Procedure, shortened: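 Two independent transformations put a combinatorial tRNA-Arg(CCU) variant library on a HIS3 centromeric plasmid into BY4742 lacking the chromosomal gene. Pools were grown in SC-HIS at 30 °C for 4 generations, then in SC-HIS 1M NaCl at 37 °C for ~6.5 generations (~26.5 h), with three outputs taken per input. Fitness compares a genotype's generations with the wild type's as a natural log ratio. Those generations are OD-scaled log2 output/input frequencies, inverse-variance weighted across replicates, from 125 bp paired-end Illumina counts.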
row,Variant,yeast fitness (ln)
1,G1A U2C G6A C46U C66U C71U,-0.0596
2,G1A U2C G6U C27U C46U C66A A70G C71U,-0.0279
3,G1A U2C G6U A43C C46U C66A A70U,-0.177
4,G1A U2C G6U A43C C46U C66A A70G,-0.000562
5,G1A U2C G6U C27U A43C C46U C66U A70G C71U,-0.0871
6,G1A U2C G6U C27U C46U A69G A70G C71U,-0.272
7,G1A U2C G6A C27U C66U A70G,-0.128
8,G1A U2C G6A C27U C66U A70U,-0.141
9,G1A U2G C27U,-0.0429
10,G1A U2C G6U C46U C66U A69G A70U,-0.156
11,G1A U2C G6U C46U C66U A69G A70G,-0.183
12,G1A U2C G6A C27U C46U A70U C71U,-0.0799
13,G1A U2C G6U C46U A70U,-0.0682
14,G1A U2C G6U C46U A70G,-0.239
15,G1A U2C G6U C27U,-0.0816
16,G1A U2C G6U A43C C46U C66A A69G A70U,-0.0654
17,G1A U2C G6U A43C C46U C66A A69G A70G,-0.25
18,G1A U2C G6U A43C C46U C66A A70U C71U,-0.425
19,G1A U2C G6A C46U C66A A69G A70G C71U,-0.172
20,G1A U2C G6A C27U C46U A69G A70G C71U,-0.489
21,G1A U2C G6U C27U C66A A70G,-0.141
22,G1A U2G A43C A70U C71U,-0.0335
23,G1A U2C G6A C46U C66U A69G A70G C71U,-0.0172
24,G1A U2C G6A C46U A70G,-0.179

row,Variant,yeast fitness (ln)
1,G1A U2C G6A C46U A70U,-0.0702
2,G1A U2C G6U C46U A69G A70U C71U,-0.249
3,G1A U2G C27U A43C C46U A69G A70G,-0.22
4,G1A U2G C27U A43C C46U A69G A70U,-0.161
5,G1A U2C G6U A70U C71U,-0.158
6,G1A U2C G6U A69G A70U,-0.152
7,G1A U2C G6A C66U A70G C71U,-0.0113
8,G1A U2C G6U C27U C46U C66U C71U,-0.196
9,G1A U2C G6U C46U A69G A70G,-0.0666
10,G1A U2C G6U C46U A69G A70U,-0.0237
11,G1A U2G C27U A43C C46U A69G,-0.212
12,G1A U2G A43C C71U,-0.129
13,G1A U2C G6U A43C C46U C66U A69G A70G C71U,-0.201
14,G1A U2G C27U A43C C46U C66U A69G A70U C71U,-0.5
15,G1A U2C G6A C27U C66U A69G A70U,-0.0942
16,G1A U2G C27U A43C A69G A70U,-0.281
17,G1A U2G C27U A43C A69G A70G,-0.263
18,G1A U2C G6A C46U C66U A69G A70U,-0.0207
19,G1A U2C G6A C46U C66U A69G A70G,-0.0859
20,G1A U2G A43C C66U A69G C71U,-0.497
21,G1A U2C G6A C27U C46U A70G C71U,-0.0986
22,G1A U2C G6U A43C A69G A70G C71U,-0.268
23,G1A U2C G6U C46U C71U,-0.111
24,G1A U2C G6U C27U C46U A69G A70G,-0.176

row,Variant,yeast fitness (ln)
1,G1A U2C G6U C27U C46U A69G A70U,-0.219
2,G1A U2C G6U A43C C66A A69G A70G C71U,-0.0437
3,G1A U2C G6U C27U C66U A70U,-0.176
4,G1A U2G A43C A70G,-0.108
5,G1A U2G A43C A70U,-0.33
6,G1A U2C G6U C27U A43C C46U C66U A69G A70U C71U,-0.398
7,G1A U2G C27U A43C C46U C66U A70U,-0.214
8,G1A U2G C27U A43C C46U C66U A70G,-0.172
9,G1A U2C G6U C27U A69G A70G C71U,-0.22
10,G1A U2G A43C C66A A70U,-0.12
11,G1A U2G A43C C66A A70G,-0.241
12,G1A U2G A70U,-0.124
13,G1A U2G A70G,-0.0928
14,G1A U2G C27U A43C C46U A70G C71U,-0.223
15,G1A U2C G6U A43C C46U A69G A70U C71U,-0.343
16,G1A U2G A43C A69G A70G C71U,-0.202
17,G1A U2G A43C C46U A70U C71U,-0.00171
18,G1A U2G C27U A43C C46U,-0.038
19,G1A U2C G6U C66A A69G A70G C71U,-0.0278
20,G1A U2C G6U C46U A69G C71U,-0.0722
21,G1A U2G A43C A69G A70U,-0.159
22,G1A U2G A43C A69G A70G,-0.172
23,G1A U2C G6U C27U A43C C46U A70U C71U,-0.177
24,G1A U2C G6U C46U,0.0116

row,Variant,yeast fitness (ln)
1,G1A U2C G6U C27U A43C C46U,-0.0772
2,G1A U2C G6A C46U C66U A70G,-0.0233
3,G1A U2C G6A C46U C66U A70U,-0.182
4,G1A U2C G6U C27U A43C C46U A70G C71U,-0.198
5,G1A U2G C27U A43C A70G,-0.176
6,G1A U2G C27U A43C A70U,-0.154
7,G1A U2C G6U C27U A43C C46U A70G,-0.207
8,G1A U2C G6U C27U A43C C46U A70U,-0.151
9,G1A U2G A69G C71U,-0.135
10,G1A U2C G6U C27U C66U A69G A70G C71U,-0.251
11,G1A U2G,-0.0263
12,G1A U2G C27U A43C A69G A70G C71U,-0.262
13,G1A U2C G6U C27U A43C C46U C66A A70U C71U,-0.124
14,G1A U2G A43C A69G C71U,-0.219
15,G1A U2C G6A C27U C46U C66U A70U C71U,-0.364
16,G1A U2C G6U C27U A43C A69G A70U C71U,-0.282
17,G1A U2C G6A C46U C66U A69G A70U C71U,-0.339
18,G1A U2C G6U C46U C66A A69G A70U,0.0136
19,G1A U2C G6U C46U C66A A69G A70G,-0.139
20,G1A U2C G6U C27U A43C C46U A69G A70U,-0.183
21,G1A U2C G6U C27U A43C C46U A69G A70G,-0.297
22,G1A U2C G6U A43C C46U C66U A70U,-0.167
23,G1A U2C G6A C66A A70G C71U,-0.127
24,G1A U2C G6U A70G C71U,-0.0526

row,Variant,yeast fitness (ln)
1,G1A U2G C27U A43C C46U C66U A69G C71U,-0.383
2,G1A U2C G6U C46U A70U C71U,-0.033
3,G1A U2C G6U C46U C66U A69G A70U C71U,-0.317
4,G1A U2G C27U A43C C46U C66A A70U C71U,-0.35
5,G1A U2G A43C C46U C66U A70G C71U,-0.243
6,G1A U2C G6U C27U A43C A69G A70G C71U,-0.238
7,G1A U2C G6A C66U C71U,-0.083
8,G1A U2C G6U A69G A70G C71U,-0.367
9,G1A U2C G6A C27U C46U,-0.0428
10,G1A U2C G6U A70U,-0.00843
11,G1A U2C G6U A70G,-0.113
12,G1A U2C G6U C27U A69G A70U C71U,-0.467
13,G1A U2C G6U C27U C46U A69G A70U C71U,-0.392
14,G1A U2C G6A C27U C46U A69G A70U,-0.07
15,G1A U2G C27U A43C C46U C66A A69G C71U,-0.315
16,G1A U2C G6U C66A A69G A70U,0.0124
17,G1A U2C G6U C66A A69G A70G,-0.126
18,G1A U2G A43C C66U C71U,-0.257
19,G1A U2G A43C C66U A70G C71U,-0.22
20,G1A U2C G6A C27U C46U C66U A69G A70U C71U,-0.327
21,G1A U2G A43C A70G C71U,-0.207
22,G1A U2C G6U A43C C66U A70U,-0.295
23,G1A U2C G6U A43C A70U,-0.153
24,G1A U2G C27U A43C C46U C66A A69G A70G C71U,-0.269

row,Variant,yeast fitness (ln)
1,G1A U2G A43C C66A A69G A70G C71U,-0.329
2,G1A U2G A43C C46U C66A A70U C71U,-0.168
3,G1A U2C G6A C27U A70U C71U,-0.109
4,G1A U2C G6U C27U A43C C46U C66A A70G,-0.15
5,G1A U2C G6U C27U A43C C46U C66A A70U,-0.0771
6,G1A U2C G6A C46U A70G C71U,-0.00868
7,G1A U2C G6U C27U A43C C66A A69G A70G C71U,-0.272
8,G1A U2C G6A C27U A43C C71U,-0.295
9,G1A U2C G6A C46U C66A A70G C71U,-0.105
10,G1A U2C G6U C66U A69G A70U,-0.244
11,G1A U2C G6U C66U A69G A70G,-0.362
12,G1A U2C G6U C46U C66U A70U C71U,-0.203
13,G1A U2G C27U A43C C46U C71U,-0.0914
14,G1A U2G A69G A70U C71U,-0.0282
15,G1A U2C G6A C46U C66U,-0.16
16,G1A U2C G6U C66A C71U,-0.115
17,G1A U2C G6U C27U A43C A70G C71U,-0.22
18,G1A U2G A43C C46U C66A A69G A70U,-0.252
19,G1A U2G A43C C46U A69G A70G C71U,-0.226
20,G1A U2C G6A C27U A70U,-0.0756
21,G1A U2C G6U C27U A43C C46U C66A A69G A70U,-0.378
22,G1A U2C G6U A43C C46U A70G C71U,-0.359
23,G1A U2C G6A C46U A69G A70U C71U,-0.0787
24,G1A U2C G6U C27U C46U A70U C71U,-0.13

row,Variant,yeast fitness (ln)
1,G1A U2C G6U A43C C46U C71U,-0.143
2,G1A U2C G6A C27U C66U A69G A70G C71U,-0.0671
3,G1A U2C G6A C66U A70U,-0.0837
4,G1A U2C G6A C66U A70G,-0.00694
5,G1A U2G A43C C66A A70G C71U,-0.333
6,G1A U2C G6U C46U A69G A70G C71U,-0.15
7,G1A U2G C27U A43C C46U A70U C71U,-0.0479
8,G1A U2C G6U C27U C66A A69G A70G C71U,-0.137
9,G1A U2G C27U A43C A69G A70U C71U,-0.353
10,G1A U2C G6A C27U C46U C66U A70G C71U,-0.00474
11,G1A U2G C27U A43C C46U C66U C71U,-0.277
12,G1A U2C G6U C27U A43C C66U A69G A70G C71U,-0.117
13,G1A U2G A69G A70G C71U,-0.438
14,G1A U2C G6U A43C C46U A69G A70G C71U,-0.124
15,G1A U2C G6U C66U A70U C71U,-0.095
16,G1A U2C G6U A43C A69G A70U C71U,-0.248
17,G1A U2G A43C C66U,-0.246
18,G1A U2C G6U C27U A70U C71U,-0.287
19,G1A U2C G6U C27U C46U C66A A70U C71U,-0.264
20,G1A U2C G6U C71U,-0.159
21,G1A U2G A43C C66U A69G A70G,-0.328
22,G1A U2G A43C C66U A69G A70U,-0.287
23,G1A U2C G6U C66U A70G,-0.302
